NR2E3 ag-1 – activates human NR2E3 receptor. Q9Y5X4. CHO-S Gal4-NCOR/VP16-NR2E3 two-hybrid, luciferase. inhibition of corepressor binding, % at 3.98 µM. 0.35% of 360,000 active. AID 602229;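 active = inhibition above the mean of all tested compounds plus 3 SD, cut at about 70% in these data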;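 also: higher means lower luciferase signal from less NR2E3 corepressor binding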
PG9 Ab binder – binds the HIV-1 gp120 antibody PG9; TR-FRET gp120-PG9 antibody binding; inhibition, % at 6.7 µM; 0.43% of 360,000 active; AID 624416; in the data active = inhibition above about 8.5%
Rev-erbA mod – modulators of human Rev-erb alpha DNA binding | P20393 | AID 1259318 | 0.79% of 370,000 active | Rev-erbα–FITC-DNA binding, fluorescence polarization, 90 min | activity, % at 10 µM;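 active = activity above about 14%, limit read from the data; passing the limit was not always enough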
Target sequence (P20393 whole entry, looked up): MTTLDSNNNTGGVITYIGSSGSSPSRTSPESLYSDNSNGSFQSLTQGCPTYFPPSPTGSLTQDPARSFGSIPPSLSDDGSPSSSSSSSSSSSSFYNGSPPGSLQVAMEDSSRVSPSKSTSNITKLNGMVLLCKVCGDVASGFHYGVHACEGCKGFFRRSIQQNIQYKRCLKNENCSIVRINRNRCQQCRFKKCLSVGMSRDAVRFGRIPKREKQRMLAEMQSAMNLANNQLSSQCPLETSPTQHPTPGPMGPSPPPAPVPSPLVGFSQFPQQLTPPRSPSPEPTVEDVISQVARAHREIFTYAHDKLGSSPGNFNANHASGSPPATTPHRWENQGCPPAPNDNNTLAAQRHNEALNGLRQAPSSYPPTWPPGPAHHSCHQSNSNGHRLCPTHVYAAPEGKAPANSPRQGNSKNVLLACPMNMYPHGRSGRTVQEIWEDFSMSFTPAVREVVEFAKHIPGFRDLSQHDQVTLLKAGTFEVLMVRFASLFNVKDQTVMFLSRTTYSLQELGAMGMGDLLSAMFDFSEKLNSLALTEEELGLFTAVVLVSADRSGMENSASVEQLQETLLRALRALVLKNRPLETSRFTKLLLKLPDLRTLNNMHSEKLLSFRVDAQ
NR2E3 ag-2 – activates human photoreceptor nuclear receptor NR2E3; 0.12% of 320,000 active; Q9Y5X4; inhibition of corepressor binding, % at 4.78 µM; GST-NR2E3/biotin-RetCOR TR-FRET, 1536-well;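 active = percent inhibition above the cutoff of mean plus 3 SD of all tested compounds, set per screening campaign, cut at about 20% in these data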
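Material: NR2E3–RetCOR corepressor complex / Incubation: Compound–protein incubation for 5 h at 4 °C / Dosing: compound at 4.8 µM, single dose / Detection: time-resolved FRET / Benchmarks: high control biotin, low control 0.6% DMSO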
PG9 bind confirm – confirmation of small molecules binding HIV-1 gp120 antibody PG9. 90% of 1,500 active. shares compounds with PG9 Ab binder. AID 651571. TR-FRET PG9 antibody binding, biochemical. inhibition, % at 6.7 µM; in the data active = inhibition above about 9%
PGV04 counter – binds control antibody PGV04 in PG9 binder counter-screen; shares compounds with PG9 Ab binder; TR-FRET PGV04 antibody-gp120 binding, biochemical; inhibition, % at 6.7 µM; 95% of 1,500 active; AID 651604; in the data active = inhibition above about 9.5%
PG9 bind DR – PG9 antibody binding, dose response; TR-FRET PG9 antibody-gp120 binding inhibition; shares compounds with PG9 Ab binder; IC50, µM; 95 tested, under 10 active; in the data active = IC50 below about 10 µM
PGV04 binding DR – PGV04 binding, dose response counter-screen; TR-FRET binding to control antibody PGV04; AID 651937; shares compounds with PG9 Ab binder; 20% of 95 active; IC50, µM
PG126 binding DR – PG126 binding, dose response counter-screen | shares compounds with PG9 Ab binder | AID 651939 | IC50, µM | TR-FRET binding to antibody PG126, counterscreen | 20% of 95 active
Each line names hits and unclear results; the compound was inactive in the other large screens (follow-up assays come after a bar, where shown). Rows were chosen to be rich in hits. Some 1.4% of all compounds tested hit in one or more screens of this group. Rule as the data show it, unless noted: active = IC50 below about 9 µM; inactive = the rest.

O=S1(=O)c2ccc(Br)cc2OC[C@H](Cc2ccccc2)N1Cc1cn(Cc2ccc(F)cc2)nn1	none (no result: NR2E3 ag-1, PG9 Ab binder, NR2E3 ag-2)
C[N+]1=C(N)N[C@@]2(C=C3CCCCC3n3c(=O)n(-c4ccccc4)c(=O)n32)C1 (stereo partly specified)	none (no result: NR2E3 ag-1, PG9 Ab binder, NR2E3 ag-2)
Cc1nc2c(c(=O)c3ccccc3n2C)c(=O)n1C1CCCC1	none (no result: NR2E3 ag-1, NR2E3 ag-2)
O=C1CSc2ccc(C(=O)N3CCCC(C(=O)N4CCCC4)C3)cc2N1 (stereo unspecified)	none (no result: NR2E3 ag-1, PG9 Ab binder, NR2E3 ag-2)
COc1cccc(Nc2nc3cc(OC)ccc3cc2C#N)c1	PG9 Ab binder 13 | PG9 bind confirm 24 | PGV04 counter 25
CCCCOCCCNC(=O)C[C@H]1C[C@@]2(C(=O)OC)C(=C[C@H](C(C)(C)C)O[C@@H]2C)N(Cc2cccc3ccccc23)C1=O	none (no result: NR2E3 ag-1, PG9 Ab binder, NR2E3 ag-2)
O=C(Nc1ccc(O)c(-c2nc3ccccc3s2)c1)c1cc(=O)c2ccccc2o1	none
CCn1c(CNC(=O)c2ccccc2Cl)cc2ccccc21	PG9 Ab binder 10 | PG9 bind confirm 24 | PGV04 counter 35
CCOc1ccc(-n2c(SCC(=O)Nc3ccc(S(=O)(=O)Nc4nccs4)cc3)nnc2-c2ccccc2)cc1	none (no result: NR2E3 ag-1, PG9 Ab binder, NR2E3 ag-2)
COc1ccccc1NS(=O)(=O)c1cccc(NC(=O)c2[nH]c(C)c(C(C)=O)c2C)c1	PG9 Ab binder 12 | PG9 bind confirm 21 | PGV04 counter 19 | PG9 bind DR inactive | PGV04 binding DR inactive | PG126 binding DR inactive
O=C(CSc1nc2ccccc2c(=O)[nH]1)NCc1ccc(Cl)cc1	PG9 Ab binder 12.3 | PG9 bind confirm 24.1 | PGV04 counter 27.4
O=C(O)CCC(=O)N1CCN(c2nc(-c3ccccc3)c3cc(Br)ccc3n2)CC1	none
COc1ccc(C2/C(=C(/O)c3ccccc3)C(=O)C(=O)N2c2ccccn2)cc1 (stereo unspecified)	none
CCOC(=O)N(C)[C@H]1C[C@H]2c3[nH]c4c(-c5ccc6c(c5)OCO6)cccc4c3CCN2C(=O)[C@H]1[C@H](C)O	none (no result: NR2E3 ag-1, PG9 Ab binder, NR2E3 ag-2)
Cn1c(=O)cc(OCCCC(=O)Nc2cc(-c3ccncc3)ccn2)c2ccccc21	none (no result: NR2E3 ag-1, PG9 Ab binder, NR2E3 ag-2)
Cc1cc2c(s1)c1cnn(Cc3ccc(F)cc3F)c(=O)c1n2C	none (no result: NR2E3 ag-1, PG9 Ab binder, NR2E3 ag-2)
O=C(N=C1N(Cc2ccccc2)[C@@H](Cc2ccccc2)[C@]2(C=C3CCCCC3n3c(=O)n(-c4ccccc4)c(=O)n32)N1C(=O)OCc1ccccc1)c1ccccc1 (stereo partly specified)	none (no result: NR2E3 ag-1, PG9 Ab binder, NR2E3 ag-2)
CCc1ccc(OCC(=O)OCC(=O)c2ccc3c(c2)NC(=O)CO3)cc1	PG9 Ab binder 15 | PG9 bind confirm 24 | PGV04 counter 33
CCOc1ccc(/C(O)=C2/C(=O)C(=O)N(c3ccccn3)C2c2ccc(Cl)cc2)c(C)c1 (stereo unspecified)	PG9 Ab binder 11 (no result: NR2E3 ag-2) | PG9 bind confirm 13 | PGV04 counter 19
C#CCNC(=O)C[C@H]1C[C@@]2(C(=O)OC)C(=C[C@H](C3CCCC3)O[C@@H]2C)N(Cc2cccc3ccccc23)C1=O	none (no result: NR2E3 ag-1, PG9 Ab binder, NR2E3 ag-2)
COc1cc(OC)c(C2Nc3cccc4cccc(c34)N2)c(OC)c1	PG9 Ab binder 11.9 (no result: NR2E3 ag-2) | PG9 bind confirm inactive | PGV04 counter 12.0
Cc1cccc(C(=O)OCC(=O)c2ccc3c(c2)NC(=O)CO3)c1	PG9 Ab binder 14.7 (no result: NR2E3 ag-2) | PG9 bind confirm 16.5 | PGV04 counter 26.9
O=C(NC1CCCCN(Cc2cccc(Cl)c2)C1=O)c1cccc(F)c1 (stereo unspecified)	none (no result: NR2E3 ag-1, PG9 Ab binder, NR2E3 ag-2)
O=C(CCc1nc2sc3c(c2c(=O)[nH]1)CCCC3)Nc1ccccc1Cl	PG9 Ab binder 17 | PG9 bind confirm 19 | PGV04 counter 34
O=C(O)CCSc1ccc2ccccc2n1	PG9 Ab binder 18 | PG9 bind confirm 19 | PGV04 counter 20
CCOC(=O)c1c(C)n(-c2ccc(C)cc2)c2c(C(C(C)=O)C(=O)O)c(Br)c(O)c(O)c12 (stereo unspecified)	none
CC1CCCC(NC(=O)COC(=O)c2ccccc2Sc2ccccc2C#N)C1C (stereo unspecified)	PG9 Ab binder 12 | PG9 bind confirm 29 | PGV04 counter 48
COc1cc(OC)cc(C(=O)NCCNc2nc3cc(C)cc(C)c3cc2C#N)c1	PG9 Ab binder 20 | PG9 bind confirm 9.0 | PGV04 counter 23
COc1ccc(C)cc1NC(=O)COC(=O)c1ccc2c(c1)OCO2	PG9 Ab binder 24 | PG9 bind confirm 24 | PGV04 counter 28
CCOC(=O)[C@]12CCCC3=C1N(CCC3)C(=O)[C@@H](CC(=O)NCCCN1CCCC1=O)C2	none (no result: NR2E3 ag-1, PG9 Ab binder, NR2E3 ag-2)
Cc1nn(C)c(C)c1NC(=O)CSc1nc(C2CC2)nc2c1cnn2-c1ccccc1	PG9 Ab binder 13 | PG9 bind confirm 43 | PGV04 counter 74
Cc1cc(C)n2c(Nc3c(C)cccc3C)c(-c3ccccn3)nc2n1	none (no result: NR2E3 ag-2)
CC(=O)c1sc(NC(=O)COc2ccccc2)nc1C	none
CCc1cc(=O)oc2cc(C)cc(O)c12	PG9 Ab binder 15 | PG9 bind confirm 14 | PGV04 counter 20
COc1ccccc1NC(=O)c1nnn(CC(=O)Nc2cc(C)cc(C)c2)c1N	none
CCC(=O)Nc1cccc(NC(=S)NC(=O)c2ccccc2)c1	none
C#C[C@]1(O)CCC2C3CCC4=CC(=O)CC[C@@H]4C3CC[C@@]21CC (stereo partly specified)	none (no result: NR2E3 ag-1, PG9 Ab binder, NR2E3 ag-2)
COc1ccc(C2Nc3cccc4cccc(c34)N2)cc1	none
O=C(Nc1ncc(Cc2ccc(SC(F)F)cc2)s1)c1ccc(OC(F)F)cc1	PG9 Ab binder 22 | PG9 bind confirm 12 | PGV04 counter 18
Cc1nc(SCCC(=O)O)c2ccccc2n1	PG9 Ab binder 22 (no result: Rev-erbA mod) | PG9 bind confirm 19 | PGV04 counter 24
COc1cc(C2C(C(C)=O)=C(O)C(=O)N2CCN(C)C)ccc1O (stereo unspecified)	none
O=[N+]([O-])c1ccc(Oc2ccc(N=C=S)cc2)cc1	none (no result: NR2E3 ag-1, PG9 Ab binder, NR2E3 ag-2)
COC(=O)C[C@@H]1CC[C@@H]2[C@H](COc3ccc(NC(=O)c4ccc5c(c4)OCO5)cc3C(=O)N2C)O1	none (no result: NR2E3 ag-1, PG9 Ab binder, NR2E3 ag-2)
O=C(CN1C(=O)C2(OCCCO2)c2ccccc21)NCc1ccc(F)cc1	none (no result: NR2E3 ag-1, PG9 Ab binder, NR2E3 ag-2)
O=c1[nH]c(SCc2nc3ccccc3c(=O)n2-c2ccccc2)nc2ccccc12	PG9 Ab binder 13.0 | PG9 bind confirm 21.7 | PGV04 counter 27.5
N#C/C(=C/c1ccc(N2CCOCC2)o1)C(=O)NC1CCCCC1	none
C#CCN1CC(N(C)CCCO)CS1(=O)=O (stereo unspecified)	none (no result: NR2E3 ag-1, PG9 Ab binder, NR2E3 ag-2)
CCCCCCSc1cccc(-c2nc3ccc(C)cn3c2NC2CCCCC2)c1	none

Screening results deposited in PubChem BioAssay by several laboratories.
